Experimental data from different studies.
Protocols differ between the studies behind these lines.
SLC6A2: Sodium-dependent noradrenaline transporter (SLC6A2, Homo sapiens, UniProt P23975)

Compound | target | test | system | conditions | endpoint | value
CC(C)CCC[C@@H](C)[C@H]1CC[C@H]2[C@@H]3[C@H](O)CC4=CC(=O)CC[C@]4(C)[C@H]3CC[C@]12C | 7-alpha-hydroxycholest-4-en-3-one 12-alpha-hydroxylase (Homo sapiens, UniProt Q9UNU6) | enzyme activity, substrate |  |  | Km | 505 nM
Clc1ccc(C(c2ccccc2)c2nnnn2CCCN2CCC(Cc3ccccc3)CC2)cc1 (centres unmarked) | SLC6A2 | transporter uptake, inhibitor | HEK293 | 1 µM | inhibition | 93.4%
Nc1ncnc2occ(-c3ccc(NC(=O)Nc4cc(C(F)(F)F)ccc4F)cc3)c12 | Serine/threonine-protein kinase WNK4 (WNK4, Homo sapiens, UniProt Q96J92) | cell-free assay, inhibitor |  | 20 µM | remaining signal | 17%
c1ccc(CCCC2CCN(CCCn3nnnc3C(c3ccccc3)c3ccccc3)CC2)cc1 | SLC6A2 | transporter uptake, inhibitor | HEK293 | 1 µM | inhibition | 84.9%
CNC(=O)c1cc(Oc2ccc(NC(=O)Nc3ccc(Cl)c(C(F)(F)F)c3)cc2)ccn1 | Serine/threonine-protein kinase Chk2 (CHEK2, Homo sapiens, UniProt O96017, R145W) | enzyme activity, inhibitor |  | 0.3 µM | inhibition | -8%
CCCOc1ccc(OC)c(F)c1C(=O)c1ccc(C(=O)N[C@@H]2CNC[C@H]2NC(=O)c2ccc3[nH]ncc3c2)cc1 | cAMP-dependent protein kinase catalytic subunit PRKX (PRKX, Homo sapiens, UniProt P51817) | enzyme activity, inhibitor |  | 0.1 µM | remaining activity | 16%
CC(C)(C)c1nc(-c2cccc(NS(=O)(=O)c3c(F)cccc3F)c2F)c(-c2ccnc(N)n2)s1 | Mitotic checkpoint serine/threonine-protein kinase BUB1 beta (BUB1B, Homo sapiens, UniProt O60566) | enzyme activity, inhibitor, radiometric |  | 1 µM | remaining activity | 101%
CC(=O)N[C@H]1CSSC[C@@H](C(=O)N[C@H](Cc2c[nH]c3ccccc23)C(N)=O)NC(=O)[C@H](Cc2ccccc2)NC(=O)[C@H](CCCNC(=N)N)NC1=O | Melanocortin receptor 4 (MC4R, Homo sapiens, UniProt P32245) | cAMP, agonist | HEK293 | 3 min | Emax | 0%
Cc1ccc(Nc2nccc(N(C)c3ccc4c(C)n(C)nc4c3)n2)cc1S(N)(=O)=O | Serine/threonine-protein kinase Chk2 (CHEK2, Homo sapiens, UniProt O96017) | enzyme activity, inhibitor |  | 10 µM | inhibition | 44%
Fc1ccc(C(c2ccc(F)cc2)c2nnnn2CCCN2CCC(Cc3ccccc3)CC2)cc1 | SLC6A2 | transporter uptake, inhibitor | HEK293 | 1 µM | inhibition | 39.7%
Cc1cnc(Nc2ccc(OCCN3CCCC3)cc2)nc1Nc1cccc(S(=O)(=O)NC(C)(C)C)c1 | Chromatin remodeling regulator CECR2 (CECR2, Homo sapiens, UniProt Q9BXF3) | thermal stability, DSF |  | 10 µM | ΔTm | 0.12 °C
Clc1ccc(C(c2ccc(Cl)cc2)c2nnnn2CCCCN2CCC(Cc3ccc(Cl)c(Cl)c3)CC2)cc1 | SLC6A2 | transporter uptake, inhibitor | HEK293 | 1 µM | inhibition | 41.1%
Cc1cc(NC(=O)c2cccc3cc(-c4cccc5[nH]nc(N)c45)ccc23)ccc1F | Serine/threonine-protein kinase Chk2 (CHEK2, Homo sapiens, UniProt O96017, I157T) | enzyme activity, inhibitor |  | 0.1 µM | activity vs control | 72%
Cc1ccc(C(=O)Nc2ccc(CN3CCN(C)CC3)c(C(F)(F)F)c2)cc1C#Cc1cnc2cccnn12 | Peripheral plasma membrane protein CASK (CASK, Homo sapiens, UniProt O14936) | cell-free assay |  | 23.5 nM | remaining signal | 84%
